In ChEMBL document CHEMBL1147141, “Potent nonpeptide antagonists of the bradykinin B1 receptor: structure-activity relationship studies with novel diaminochroman carboxamides” (J Med Chem, 2007):

Columns and labels:
B1 bradykinin receptor [1] = target: T1, B1 bradykinin receptor (Homo sapiens, UniProt P46663); assay: Displacement of [3H]DAK from human bradykinin B1 receptor expressed in CHOD cells; type: cell-based
T1 sequence (P46663 whole entry): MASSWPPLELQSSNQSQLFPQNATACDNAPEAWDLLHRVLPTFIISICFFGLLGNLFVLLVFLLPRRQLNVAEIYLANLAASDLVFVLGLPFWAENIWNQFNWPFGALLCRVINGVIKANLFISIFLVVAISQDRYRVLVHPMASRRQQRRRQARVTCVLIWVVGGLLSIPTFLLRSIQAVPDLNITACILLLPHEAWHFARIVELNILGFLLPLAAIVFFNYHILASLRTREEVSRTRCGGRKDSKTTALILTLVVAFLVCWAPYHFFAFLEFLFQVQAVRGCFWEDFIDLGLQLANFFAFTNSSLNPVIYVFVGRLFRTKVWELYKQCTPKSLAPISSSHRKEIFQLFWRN

B1 bradykinin receptor [2] = target: T1, B1 bradykinin receptor; assay: Antagonist activity at human bradykinin B1 receptor expressed in CHOD cells assessed as effect on DAK-induced calcium flux; type: functional, cell-based
[3] = Metabolic stability in rat liver microsomes; type: ADME, Microsome; conditions: read-out: Stability
B1 bradykinin receptor [4] = target: T2, B1 bradykinin receptor (Oryctolagus cuniculus, UniProt P48748); assay: Antagonist activity at rabbit bradykinin B1 receptor; type: functional
T2 sequence (P48748 whole entry): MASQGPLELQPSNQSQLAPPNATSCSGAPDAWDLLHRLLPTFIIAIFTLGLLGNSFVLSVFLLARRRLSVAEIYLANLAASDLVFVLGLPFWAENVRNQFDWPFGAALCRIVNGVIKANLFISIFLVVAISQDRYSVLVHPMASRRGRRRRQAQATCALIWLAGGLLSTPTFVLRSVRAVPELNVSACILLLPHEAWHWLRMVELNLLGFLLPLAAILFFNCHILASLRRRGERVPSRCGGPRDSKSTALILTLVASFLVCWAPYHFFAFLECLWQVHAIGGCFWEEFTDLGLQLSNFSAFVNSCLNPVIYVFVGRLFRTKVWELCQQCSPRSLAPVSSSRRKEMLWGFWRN

[5] = Clearance in Sprague-Dawley rat at 1 mg/kg, iv; type: ADME, organism-based; parameters: dose 1 mg/kg, route intravenous; conditions: in vivo
How it was run: (§1)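 Male Sprague-Dawley rats (225-280 g) with femoral and jugular vein cannulae were fasted overnight. They received an i.v. bolus of 1 mg/kg in 100% DMSO, prepared on the dosing day, n = 3. Blood was drawn via jugular cannula over 6 or 8 h into heparin. Plasma was acetonitrile-precipitated and measured by LC-MS/MS (positive MRM). Parameters were noncompartmental and reported with SEM.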

[6] = Half life in Sprague-Dawley rat at 1 mg/kg, iv; type: ADME, organism-based; parameters: dose 1 mg/kg, route intravenous; conditions: in vivo; how it was run: as §1
[7] = Oral bioavailability in Sprague-Dawley rat at 10 mg/kg, po; type: ADME, organism-based; conditions: in vivo
How it was run: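 Male Sprague-Dawley rats (225-280 g), cannulated and fasted overnight, were dosed by oral gavage at 10 mg/kg in 1% Tween 80, 2% HPMC, prepared 24-48 h before dosing, n = 3. Jugular blood was sampled over 6 or 8 h. Plasma was analysed by LC-MS/MS and parameters derived noncompartmentally.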

[8] = Metabolic stability in human liver microsomes; type: ADME, Microsome; conditions: read-out: Stability
B1 bradykinin receptor [9] = target: T3, B1 bradykinin receptor (Rattus norvegicus, UniProt P97583); assay: Antagonist activity at rat bradykinin B1 receptor; type: functional
T3 sequence (P97583 whole entry): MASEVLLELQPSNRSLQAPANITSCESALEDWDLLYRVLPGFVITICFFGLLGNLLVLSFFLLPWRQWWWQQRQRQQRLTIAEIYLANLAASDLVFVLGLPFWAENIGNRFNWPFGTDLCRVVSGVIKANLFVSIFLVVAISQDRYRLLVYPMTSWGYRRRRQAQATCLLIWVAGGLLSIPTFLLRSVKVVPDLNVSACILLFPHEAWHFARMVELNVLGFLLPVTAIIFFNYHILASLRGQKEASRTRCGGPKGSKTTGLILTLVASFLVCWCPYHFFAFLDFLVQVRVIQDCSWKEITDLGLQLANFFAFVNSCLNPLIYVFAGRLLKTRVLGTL

[10] = Volume of distribution at steady state in Sprague-Dawley rat at 1 mg/kg, iv; type: ADME, organism-based; parameters: dose 1 mg/kg, route intravenous; conditions: in vivo, read-out: Vss; how it was run: as §1

| SMILES | Ki (B1 bradykinin receptor [1]) | IC50 (B1 bradykinin receptor [2]) | also measured |
| --- | --- | --- | --- |
| O=C(C[C@@H](NS(=O)(=O)c1ccc2ccccc2c1)c1ccccc1)N[C@@H]1CCOc2cc(CN3CCOCC3)ccc21 | 3.7 nM (antagonist) | 10.9 nM (antagonist) |  |
| CC(C)NCc1ccc2c(c1)OCC[C@H]2NC(=O)C[C@@H](NS(=O)(=O)c1ccc2ccccc2c1)c1ccccc1 | 8.3 nM (antagonist) | 45.9 nM (antagonist) |  |
| CC(C)CNCc1ccc2c(c1)OCC[C@H]2NC(=O)C[C@@H](NS(=O)(=O)c1cccc(C(F)(F)F)c1)c1ccc(F)cc1 | 5.9 nM (antagonist) | 14.8 nM (antagonist) |  |
| CC(C)NCc1ccc2c(c1)OCC[C@H]2NC(=O)C[C@@H](NS(=O)(=O)c1cccc(C(F)(F)F)c1)c1ccc(F)cc1 | 4.7 nM (antagonist) | 20.1 nM (antagonist) |  |
| CNCc1ccc2c(c1)OCC[C@H]2NC(=O)C[C@@H](NS(=O)(=O)c1ccc2ccccc2c1)c1ccccc1 | 138 nM (antagonist) | 212 nM (antagonist) |  |
| CN(C)Cc1ccc2c(c1)OCC[C@H]2NC(=O)C[C@@H](NS(=O)(=O)c1ccc2ccccc2c1)c1ccccc1 | 84.8 nM (antagonist) | 167 nM (antagonist) |  |
| O=C(C[C@@H](NS(=O)(=O)c1ccc2ccccc2c1)c1ccccc1)N[C@@H]1CCOc2cc(CNC3CCCCC3)ccc21 | 21.8 nM (antagonist) | 69.9 nM (antagonist) |  |
| O=C(C[C@@H](NS(=O)(=O)c1ccc2ccccc2c1)c1ccccc1)N[C@@H]1CCOc2cc(CN3CCCC3)ccc21 | 5.7 nM (antagonist) | 14.8 nM (antagonist) |  |
| NCc1ccc2c(c1)OCC[C@H]2NC(=O)C[C@@H](NS(=O)(=O)c1ccc2ccccc2c1)c1ccccc1 | 308 nM (antagonist) | 352 nM (antagonist) |  |
| CCNCc1ccc2c(c1)OCC[C@H]2NC(=O)C[C@@H](NS(=O)(=O)c1ccc2ccccc2c1)c1ccccc1 | 8.9 nM (antagonist) | 60.2 nM (antagonist) |  |
| O=C(C[C@@H](NS(=O)(=O)c1cccc(C(F)(F)F)c1)c1ccc(F)cc1)N[C@@H]1CCOc2cc(CNC3CCC3)ccc21 | 10 nM (antagonist) | 46.2 nM (antagonist) |  |
| C[C@@H]1CCC[C@H](C)N1Cc1ccc2c(c1)OCC[C@H]2NC(=O)C[C@@H](NS(=O)(=O)c1ccc2ccccc2c1)c1ccccc1 | 13.4 nM (antagonist) | 96.3 nM (antagonist) |  |
| COCCNCc1ccc2c(c1)OCC[C@H]2NC(=O)C[C@@H](NS(=O)(=O)c1ccc(Cl)c(Cl)c1)c1ccc(F)cc1 | 6.7 nM (antagonist) | 9.4 nM (antagonist) |  |
| CC(C)CNCc1ccc2c(c1)OCC[C@H]2NC(=O)C[C@@H](NS(=O)(=O)c1ccc2ccccc2c1)c1ccccc1 | 5 nM (antagonist) | 10.5 nM (antagonist) |  |
| O=C(C[C@@H](NS(=O)(=O)c1cccc(C(F)(F)F)c1)c1ccc(F)cc1)N[C@@H]1CCOc2cc(CN3CCCC3)ccc21 | 5.5 nM (antagonist) | 19.7 nM (antagonist) | microsomal CLint [3]: 158 µL/min/mg; IC50 (B1 bradykinin receptor [4]): 450 nM (antagonist); clearance [5]: 51.3 mL/min/kg; half-life [6]: 3.8 h; bioavailability [7]: 41%; microsomal CLint [8]: 355 µL/min/mg; Ki (B1 bradykinin receptor [9]): 151 nM (antagonist); Vd [10]: 13.7 L/kg |
| O=C(C[C@@H](NS(=O)(=O)c1ccc2ccccc2c1)c1ccccc1)N[C@@H]1CCOc2cc(CO)ccc21 | > 50000 nM | > 4000 nM |  |
| COCCNCc1ccc2c(c1)OCC[C@H]2NC(=O)C[C@@H](NS(=O)(=O)c1cccc(C(F)(F)F)c1)c1ccc(F)cc1 | 14 nM (antagonist) | 17.4 nM (antagonist) | microsomal CLint [3]: 265 µL/min/mg; IC50 (B1 bradykinin receptor [4]): 1680 nM (antagonist); clearance [5]: 39.4 mL/min/kg; half-life [6]: 3.4 h; bioavailability [7]: 49%; microsomal CLint [8]: 310 µL/min/mg; Ki (B1 bradykinin receptor [9]): 208 nM (antagonist); Vd [10]: 8.09 L/kg |

Second part, led by results:

| Ki (B1 bradykinin receptor [1]) | IC50 (B1 bradykinin receptor [2]) | SMILES | also measured |
| --- | --- | --- | --- |
| 40.6 nM (antagonist) | 207 nM (antagonist) | Cc1c(Cl)cccc1S(=O)(=O)N[C@H](CC(=O)N[C@@H]1CCOc2cc(CNC(C)(C)C)ccc21)c1ccccc1 |  |
| 393 nM (antagonist) | 2030 nM (antagonist) | CC(C)(C)NCc1ccc2c(c1)OCC[C@H]2NC(=O)C[C@@H](NS(=O)(=O)c1ccccc1Cl)c1ccccc1 |  |
| 25.2 nM (antagonist) | 203 nM (antagonist) | CC(C)(C)NCc1ccc2c(c1)OCC[C@H]2NC(=O)C[C@@H](NS(=O)(=O)c1ccc(F)c(Cl)c1)c1ccccc1 |  |
| 132 nM (antagonist) | 580 nM (antagonist) | CC(C)(C)NCc1ccc2c(c1)OCC[C@H]2NC(=O)C[C@@H](NS(=O)(=O)c1ccc(Cl)cc1)c1ccccc1 |  |
| 127 nM (antagonist) | 255 nM (antagonist) | CC(C)(C)NCc1ccc2c(c1)OCC[C@H]2NC(=O)C[C@@H](NS(=O)(=O)c1ccc(Cl)cc1Cl)c1ccccc1 |  |
| 120 nM (antagonist) | 566 nM (antagonist) | CC(C)(C)NCc1ccc2c(c1)OCC[C@H]2NC(=O)C[C@@H](NS(=O)(=O)c1cccc(C(F)(F)F)c1)c1ccc(C#N)cc1 |  |
| 20.6 nM (antagonist) | 127 nM (antagonist) | CC(C)(C)NCc1ccc2c(c1)OCC[C@H]2NC(=O)C[C@@H](NS(=O)(=O)c1cc(Cl)c(F)cc1F)c1ccccc1 |  |
| 4.8 nM (antagonist) | 9.9 nM (antagonist) | CC(C)(C)NCc1ccc2c(c1)OCC[C@H]2NC(=O)C[C@@H](NS(=O)(=O)c1cccc(C(F)(F)F)c1)c1ccc(F)cc1 |  |
| 77.6 nM (antagonist) | 330 nM (antagonist) | CC(C)(C)NCc1ccc2c(c1)OCC[C@H]2NC(=O)C[C@@H](NS(=O)(=O)c1ccc(C(F)(F)F)cc1)c1ccccc1 |  |
| 5 nM (antagonist) | 9.6 nM (antagonist) | CC(C)(C)NCc1ccc2c(c1)OCC[C@H]2NC(=O)C[C@@H](NS(=O)(=O)c1ccc(Cl)c(Cl)c1)c1ccc(F)cc1 |  |
| 367 nM (antagonist) | 2000 nM (antagonist) | CC(C)(C)NCc1ccc2c(c1)OCC[C@H]2NC(=O)C[C@@H](NS(=O)(=O)c1ccccc1C(F)(F)F)c1ccccc1 |  |
| 5.4 nM (antagonist) | 17 nM (antagonist) | CC(C)(C)NCc1ccc2c(c1)OCC[C@H]2NC(=O)C[C@@H](NS(=O)(=O)c1ccc2ccccc2c1)c1ccccc1 |  |
| 7.6 nM (antagonist) | 24.3 nM (antagonist) | CC(C)(C)NCc1ccc2c(c1)OCC[C@H]2NC(=O)C[C@@H](NS(=O)(=O)c1ccc(Cl)c(Cl)c1)c1ccccc1 |  |
| 24.8 nM (antagonist) | 60.9 nM (antagonist) | CC(C)(C)NCc1ccc2c(c1)OCC[C@H]2NC(=O)C[C@@H](NS(=O)(=O)c1ccc(C(C)(C)C)cc1)c1ccccc1 |  |
| 17.9 nM (antagonist) | 78.4 nM (antagonist) | CC(C)(C)NCc1ccc2c(c1)OCC[C@H]2NC(=O)C[C@@H](NS(=O)(=O)c1cccc(C(F)(F)F)c1)c1ccccc1 |  |
| 27.7 nM (antagonist) | 113 nM (antagonist) | CC(C)(C)NCc1ccc2c(c1)OCC[C@H]2NC(=O)C[C@@H](NS(=O)(=O)c1cccc(Cl)c1)c1ccccc1 |  |
